Compounds with a hit are over-represented: about 2% of the library has one in this group of screens.
FID counter – displaces DNA intercalator in HCV helicase counter-screen | DNA fluorescent intercalator displacement, fluorescence | 290,000 compounds, 0.17% hits | inhibition, % at 7.9 µM | AID 1845; in the data active = inhibition above about 37%;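 note: higher means more ethidium bromide displaced from hairpin DNA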
ZTA DNA inh – ZTA (EBV) inhibition in EBNA-1 counter-screen; P03206; ZTA-DNA binding, fluorescence polarization; inhibition, % at 11 µM; 320,000 compounds, 0.15% hits; AID 2234; in the data active = inhibition above about 33%
EBNA-1 inhibitor – blocks EBNA-1 binding to DNA | inhibition, % at 14.8 µM | EBNA-1 DNA binding, fluorescence polarization | 300,000 compounds, 0.34% hits; in the data active = inhibition above about 28%
HCV NS3 hel inh – inhibitors of Hepatitis C virus NS3 helicase | 290,000 compounds, 0.56% hits | inhibition, % at 10.9 µM | NS3 helicase DNA unwinding, Cy5 molecular beacon fluorescence | AID 1800;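 active = inhibition above the mean of all tested compounds plus 3 SD, set per campaign, cut at about 35% in these data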
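Assay system – hepatitis C virus NS3 helicase domain fragment enzyme · Buffer or medium – MOPS pH 6.5, MgCl2, DTT, Tween20, BSA · Reagent – Cy5/quencher beacon DNA duplex and ATP to start · Compound – single 10.9 µM dose · Timing – 1 h at 25 °C · Technique – Cy5 beacon fluorescence read at start and 1 h · Measure – % inhibition of unwinding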
GPR7 antag – antagonists of human GPR7 (neuropeptides B/W receptor 1); P48145; GPR7-expressing cells, fluorescence antagonist assay; inhibition, % at 4.4 µM; 290,000 compounds, 1.1% hits; in the data active = inhibition above about 16%, passing the limit was not always enough;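 note: cells stimulated with the agonist NPW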
Target sequence (P48145 whole entry, looked up): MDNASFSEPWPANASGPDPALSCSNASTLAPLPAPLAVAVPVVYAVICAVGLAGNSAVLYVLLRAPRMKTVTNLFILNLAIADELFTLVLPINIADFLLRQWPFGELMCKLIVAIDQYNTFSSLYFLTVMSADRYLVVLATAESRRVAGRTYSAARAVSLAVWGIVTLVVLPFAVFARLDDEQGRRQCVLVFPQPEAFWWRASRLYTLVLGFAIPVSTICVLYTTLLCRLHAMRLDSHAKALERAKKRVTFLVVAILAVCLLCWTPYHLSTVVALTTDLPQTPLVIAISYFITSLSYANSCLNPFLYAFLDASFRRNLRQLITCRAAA
GPR7 antag cf – confirmation of human GPR7 antagonists. shares compounds with GPR7 antag. GPR7-expressing cells, calcium fluorescence antagonist mode. inhibition, % at 4.4 µM. 2,400 compounds, 52% hits. AID 1952; in the data active = inhibition above about 24%;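 note: stimulated with the GPR7 agonist NPW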
MCHR1 antag – counter-screen for GPR7 antagonists: antagonists of human MCHR1; shares compounds with GPR7 antag; MCHR1-expressing cells, fluorescence antagonist assay; inhibition, % at 4.4 µM; 2,400 compounds, 62% hits; AID 2148; in the data active = inhibition above about 22%
Hits are given with their value; i = inactive; nt = no result given.

SMILES	FID counter	ZTA DNA inh	EBNA-1 inhibitor	HCV NS3 hel inh	GPR7 antag	GPR7 antag cf	MCHR1 antag
COc1cc(C(=O)Nc2ccc(N3CCN(C(=O)c4ccc(C)cc4)CC3)cc2)cc(OC)c1OC	i	i	i	i	i	nt	nt
Cc1onc(-c2cccc(Cl)c2Cl)c1C(=O)O/N=C(\N)c1ccc([N+](=O)[O-])o1	i	i	i	i	30.8	45.0	54.9
COc1cccc(CN2CCN(C(=O)Nc3ccc([N+](=O)[O-])cc3)CC2)c1	i	i	i	i	29.3	40.6	67.6
O=C(c1cc(-c2cccnc2)nc2ccccc12)N1CCCc2ccccc21	i	i	i	i	23.7	i	22.7
Clc1cccc(CN2CCN(c3nc4nonc4nc3NC3CC3)CC2)c1	i	i	i	i	27.2	i	i
COc1ccc(CNCCC(c2ccc(F)cc2)c2ccc(OC(C)C)cc2)cc1OC (stereo unspecified)	38	i	i	i	32	43	77
CCCCN(CC(=O)Nc1c(C)cccc1CC)C(=O)SCC	i	i	i	i	36	39	30
O=C(Nc1cccc(NC(=O)c2ccco2)n1)c1ccco1	i	i	i	i	i	nt	nt
C/C(CC(=O)Nc1ccc2c(c1)OCCO2)=N\NC(=O)c1ccc([N+](=O)[O-])cc1Cl	i	i	i	i	34.0	i	i
CCCN(CC(=O)Nc1ccc(F)c(F)c1F)CC(=O)Nc1c(Cl)cccc1Cl	i	i	i	i	22	25	25
Cc1nc(N2CCN(c3ccccc3O)CC2)c2c(-c3ccccc3)csc2n1	i	i	i	i	i	nt	nt
Cc1ccc(Cl)cc1N1CCN(C(=O)c2ccccc2SCC(=O)N2CCCC2)CC1	nt	i	nt	nt	nt	nt	nt
CCOC(=O)C[N+](C)(C)CCOC1CC2CCC1(C)C2(C)C (stereo unspecified)	i	i	i	i	i	nt	nt
Cc1nn(CC(=O)N(C)C)c(C)c1S(=O)(=O)N1CCOCC1	nt	i	nt	nt	nt	nt	nt
CCCS(=O)(=O)c1ccc(COC(=O)Cc2ccc([N+](=O)[O-])cc2)cc1	i	i	i	i	28.1	25.4	24.8
CN1CCN(S(=O)(=O)c2cccc(C(=O)N(c3ccccn3)C3CCCCC3)c2)CC1	i	i	i	i	i	nt	nt
CC(OC(=O)c1cccc(-n2cnnn2)c1)C(=O)NC1(C#N)CCCCC1 (stereo unspecified)	nt	i	nt	nt	nt	nt	nt
O=C(O)CCc1[nH]c2ccccc2c1Sc1ccccc1	i	i	i	i	i	nt	nt
Cn1c(N)c(C(=O)COC(=O)/C=C/c2ccc(S(=O)(=O)N3CCOCC3)cc2)c(=O)n(C)c1=O	i	i	i	i	24.0	i	i
Cc1ccccc1NS(=O)(=O)c1ccc(NS(=O)(=O)c2cccs2)cc1	i	i	i	i	i	nt	nt
Cc1cc(Cl)ccc1OCC(=O)N1CC(C)CC(C)C1 (stereo unspecified)	i	i	i	i	i	nt	nt
CCc1ccc(CCC(=O)Nc2ccc(C(C)=O)cc2)o1	i	i	i	i	21.4	26.7	34.5
C=CCn1c(COc2ccc(Cl)cc2)nnc1SCc1ccc(C#N)cc1	i	i	i	i	26.5	41.0	46.9
COc1ccc(CNc2ncnc(N)n2)cc1	i	i	i	i	i	nt	nt
NC(=O)c1ccsc1NC(=O)COC(=O)Cc1cccc2ccccc12	i	i	i	i	28.3	54.3	78.1
O=C(c1ccc(-c2cccc(Cl)c2Cl)o1)N1CCOCC1	i	i	i	i	i	nt	nt
COc1ccc(CN(C)CC(=O)NCC(=O)Nc2c(C)cccc2C)cc1	nt	i	nt	nt	nt	nt	nt
COc1ccc(NC(=O)CN2C(=O)S/C(=C/c3cccn3-c3ccc(C(=O)O)cc3)C2=O)cc1	i	nt	nt	i	i	nt	nt
COc1ccc2nc(C)cc(NCCN3CCOCC3)c2c1	i	i	i	i	i	nt	nt
